Bioassay records: PubChem BioAssay, The Scripps Research Institute Molecular Screening Center
CHRM5 agonist: agonists of human muscarinic M5 receptor (CHRM5). AID 624037. activation, % at 3 µM. P08912. 360,000 compounds, 0.19% hits. CHO-K1 hM5 cells, Fluo-8 calcium fluorescence; 0% DMSO wells, 100% maximal acetylcholine response;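 active = activation above the run's mean over test compounds plus 3 SD, cut at about 23% in these data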;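 also: signal is peak over basal fluorescence ratio across the kinetic read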
Target sequence (P08912 whole entry, looked up): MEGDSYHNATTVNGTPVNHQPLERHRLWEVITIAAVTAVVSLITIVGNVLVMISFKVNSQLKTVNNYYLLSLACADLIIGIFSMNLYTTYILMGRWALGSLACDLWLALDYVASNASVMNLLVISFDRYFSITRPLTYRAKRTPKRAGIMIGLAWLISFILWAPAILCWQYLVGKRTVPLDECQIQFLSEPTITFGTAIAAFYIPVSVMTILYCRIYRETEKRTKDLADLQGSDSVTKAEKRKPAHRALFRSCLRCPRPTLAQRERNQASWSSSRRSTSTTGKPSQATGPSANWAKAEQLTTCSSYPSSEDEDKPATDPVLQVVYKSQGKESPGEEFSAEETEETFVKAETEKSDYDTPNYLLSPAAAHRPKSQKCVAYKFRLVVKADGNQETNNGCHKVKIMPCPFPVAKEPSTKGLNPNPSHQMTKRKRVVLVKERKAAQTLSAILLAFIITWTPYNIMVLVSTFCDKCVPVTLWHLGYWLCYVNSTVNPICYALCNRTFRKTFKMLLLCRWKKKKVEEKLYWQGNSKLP
CHRM5 antagonist: antagonists of human muscarinic M5 receptor (CHRM5); inhibition, % at 3 µM; P08912; 360,000 compounds, 0.59% hits; CHO-hM5 cells, Fluo-8 calcium fluorescence, ACh EC80;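 active = inhibition above a per-plate cutoff, the mean of that plate's test compounds plus 3 SD, cut at about 27% in these data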;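 also: 0% = acetylcholine EC80 with DMSO and 100% = DMSO without agonist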
CHRM4 PAM: positive allosteric modulators of human muscarinic M4 receptor; P08173; CHO-K1 hM4/Gqi5, Fluo-8 calcium fluorescence, ACh EC20; 0% = ACh EC20, 100% = maximal ACh; activation, % at 3 µM; 360,000 compounds, 0.4% hits;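 active = activation above its plate's cutoff, the mean activation of sample wells plus 3 SD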
M4 ag: agonists of human muscarinic M4 receptor (CHRM4); P08173; CHO-K1 hM4/Gqi5, Fluo-8 calcium fluorescence; vehicle 0%, full acetylcholine response 100%; activation, % at 3 µM; 360,000 compounds, 0.14% hits; AID 624127;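 active = activation above the run mean over all test wells plus 3 SD, cut at about 32% in these data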;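 also: peak over basal fluorescence ratio per well then scaled between controls; 0% = DMSO wells and 100% = acetylcholine at EC100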
CHRM4 antagonist: blocks acetylcholine activation of human M4 receptor; inhibition, % at 3 µM; 360,000 compounds, 0.73% hits; CHO-hM4 cells, ACh EC80, Fluo-8 calcium fluorescence; P08173;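 active = inhibition above its plate's cutoff, the mean inhibition of sample wells plus 3 SD, cut at about 27% in these data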;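 also: 0% = acetylcholine EC80 with DMSO and 100% = DMSO without agonist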
M5 PAM: potentiates acetylcholine response at human M5 receptor. P08912. 360,000 compounds, 0.3% hits. CHO-K1 hM5, Fluo-8 calcium, ACh EC20 PAM; 0% = ACh EC20, 100% = ACh EC100. activation, % at 3 µM. AID 624038;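 active = activation above the run cutoff, the mean activation of all test compounds plus 3 SD, cut at about 18% in these data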
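Probe or stimulus: acetylcholine, EC20 level; Assay system: human M5 receptor in CHO-K1 cells; Schedule: compound preincubation 140 s before EC20 acetylcholine addition; Technique: intracellular calcium via Fluo-8 fluorescence; Dosing: single-point, 3 µM nominal; Read-out basis: percent activation from peak-over-basal fluorescence ratio, scaled EC20-to-EC100 acetylcholine; Repeats: one well per compound, no replicates.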
* = called active by the depositor; ! = not active in a repeat. The list is not random: actives were taken first. Their share in the collection is about 1.8%.

`CCOC(=O)c1ccc(N=c2sc(C(=O)OC)cc(=O)n2CCCN2CCOCC2)cc1` gave CHRM5 agonist -1.1, CHRM5 antagonist 3.0, CHRM4 PAM -12.8, M4 ag 2.1, CHRM4 antagonist 52.2*! and M5 PAM -7.6.
Screening CC(C)(C)Nc1nc(Nc2ccc([N+](=O)[O-])cc2)nc(NC(C)(C)C)n1 returned CHRM5 agonist 2.8, CHRM5 antagonist 22.6, CHRM4 PAM 15.4*, M4 ag 5.6, CHRM4 antagonist 20.2 and M5 PAM -1.2.
For CN(C(=O)CN1C(=O)/C(=C/c2ccc(F)cc2)SC1=S)C1CCS(=O)(=O)C1 (stereo not drawn) the results were CHRM5 agonist -0.8, CHRM5 antagonist 5.4, CHRM4 PAM 7.8, M4 ag 0.9, CHRM4 antagonist 2.6 and M5 PAM 8.8.
O=C(COC(=O)C1CC2C=CC1C2)Nc1cccc(S(=O)(=O)N2CCCCCC2)c1 (stereo not drawn) was read as CHRM5 agonist 3.8, CHRM5 antagonist 31.2*, CHRM4 PAM -12.9, M4 ag 17.1, CHRM4 antagonist 22.5 and M5 PAM -19.7.
`CCCS(=O)(=O)N1CCN(C(=O)c2ccco2)CC1` gave CHRM5 agonist -6.5, CHRM5 antagonist -4.9, CHRM4 PAM 19.8*, M4 ag 0.7, CHRM4 antagonist -3.4 and M5 PAM 19.0*.
CCN(CC)S(=O)(=O)c1ccc(N2CCOCC2)c(NC(=O)c2ccc3ccccc3c2)c1 was read as CHRM5 agonist 0.9, CHRM5 antagonist 4.2, CHRM4 PAM 13.2, M4 ag 0.8, CHRM4 antagonist -4.5 and M5 PAM 0.6.
For CC(C)(C)c1ccc(Cn2nc(CC(=O)O)c3ccccc3c2=O)cc1 the results were CHRM5 agonist 2.8, CHRM5 antagonist -21.9, CHRM4 PAM 12.5, M4 ag -0.4, CHRM4 antagonist -5.7 and M5 PAM 20.8*.
Screening CCOC(=O)CSc1nnc(NC(=O)CCc2ccccc2)s1 returned CHRM5 agonist -4.2, CHRM5 antagonist -1.0, CHRM4 PAM 21.3*, M4 ag 0.6, CHRM4 antagonist 7.2 and M5 PAM 7.0.
COc1ccc(S(=O)(=O)N2CCC(C(=O)NCCc3ccccc3)CC2)cc1OC was read as CHRM5 agonist 1.4, CHRM5 antagonist -1.2, CHRM4 PAM 1.9, M4 ag 2.6, CHRM4 antagonist -7.2 and M5 PAM 4.4.
For O=C(CN1CCC(NC(=O)Nc2ccccc2-c2ccccc2)CC1)NCc1ccco1 the results were CHRM5 agonist -6.7, CHRM5 antagonist 60.7*, CHRM4 PAM -20.1, M4 ag 1.9, CHRM4 antagonist 17.2 and M5 PAM -17.6.
For CCN(c1ccccc1)S(=O)(=O)c1cc(C(=O)O)ccc1C the results were CHRM5 agonist -1.9, CHRM5 antagonist -6.5, CHRM4 PAM 17.3*, M4 ag -0.1, CHRM4 antagonist -0.6 and M5 PAM 12.9.
CCCCCCN1CCN(C2CN(Cc3ccc(F)cc3)S(=O)(=O)C2)CC1 (stereo not drawn) was read as CHRM5 agonist -5.1, CHRM5 antagonist -6.8, CHRM4 PAM -7.6, M4 ag 2.3, CHRM4 antagonist -0.4 and M5 PAM -3.1.
Screening COc1cc(/C=C2\SC(=S)N(CCC(=O)Nc3ccccc3)C2=O)cc(OC)c1OC returned CHRM5 agonist 2.3, CHRM5 antagonist 5.6, CHRM4 PAM -1.9, M4 ag 1.6, CHRM4 antagonist -4.8 and M5 PAM -3.8.
For COC(=O)CCCCCN1C(=O)NC(C2CC2)C(C(=O)OCc2ccccc2)=C1C (stereo not drawn) the results were CHRM5 agonist 4.2, CHRM5 antagonist 29.4*, CHRM4 PAM -5.9, M4 ag 16.0, CHRM4 antagonist 15.6 and M5 PAM -31.2.
`CC(=O)NC(=O)NC1OC(=O)C(Cl)=C1Cl` (stereo not drawn) gave CHRM5 agonist -3.2, CHRM5 antagonist 0.9, CHRM4 PAM 16.5*, M4 ag 1.1, CHRM4 antagonist -14.6 and M5 PAM -0.5.
Screening COc1ccc(C(C#N)=Cc2cccc(OC)c2OC)cc1 returned CHRM5 agonist -8.5, CHRM5 antagonist 9.6, CHRM4 PAM 4.5, M4 ag 4.2, CHRM4 antagonist -17.3 and M5 PAM -2.9.
`COc1ccccc1NC(=O)CN(c1ccccc1)S(=O)(=O)c1ccccc1` gave CHRM5 agonist -2.5, CHRM5 antagonist 7.8, CHRM4 PAM -7.0, M4 ag 2.5, CHRM4 antagonist -18.0 and M5 PAM 15.8.
`CC(C)(C)N(Cc1ccccc1)C(=O)c1ccc2c(c1)OCCO2` gave CHRM5 agonist -8.3, CHRM5 antagonist 8.3, CHRM4 PAM -17.4, M4 ag 2.5, CHRM4 antagonist 29.1* and M5 PAM -17.4.
Cc1nc(CSc2ccc(Br)cc2)cs1 was read as CHRM5 agonist -0.8, CHRM5 antagonist 3.3, CHRM4 PAM -0.2, M4 ag -1.5, CHRM4 antagonist -8.9 and M5 PAM -3.6.
`Cc1ccc2nc(-c3cccc(-c4cccc(Cl)c4)c3)c(NCc3ccccc3)n2c1` gave CHRM5 agonist -3.0, CHRM5 antagonist 27.9*, CHRM4 PAM -10.3, M4 ag 7.5, CHRM4 antagonist 28.4* and M5 PAM -31.9.
Screening C[C@H](CO)N1C[C@H](C)[C@@H](CN(C)Cc2ccncc2)Oc2c(NS(=O)(=O)c3cn(C)cn3)cccc2C1=O returned CHRM5 agonist 1.6, CHRM5 antagonist 10.3, CHRM4 PAM 0.5, M4 ag 0.9, CHRM4 antagonist 1.2 and M5 PAM -4.0.
CC(C)(C)C(=O)NCc1ccc(C(=O)CSc2nnc3n2CCCCC3)s1 was read as CHRM5 agonist -1.9, CHRM5 antagonist 16.8, CHRM4 PAM -5.5, M4 ag -0.5, CHRM4 antagonist 9.7 and M5 PAM -2.8.
c1ccc(CCNc2ncnc3scc(C4COc5ccccc5O4)c23)cc1 (stereo not drawn) was read as CHRM5 agonist -3.6, CHRM5 antagonist 15.4, CHRM4 PAM -18.8, M4 ag -0.7, CHRM4 antagonist 38.0* and M5 PAM -9.7.
`CCCN(CC(=O)Nc1ccccc1C)C(=O)C1CCN(C(=O)Nc2ccccc2)CC1` gave CHRM5 agonist 0.4, CHRM5 antagonist 11.5, CHRM4 PAM 20.6*, M4 ag 1.6, CHRM4 antagonist -18.8 and M5 PAM -7.1.
Screening O=C(CSc1nnnn1-c1cccc(F)c1)NC1CC1 returned CHRM5 agonist 1.0, CHRM5 antagonist 2.6, CHRM4 PAM 4.1, M4 ag 0.0, CHRM4 antagonist 0.4 and M5 PAM 19.0*.
For CCOC(=O)c1ccc(NC(=O)CSc2nnc(-c3cccs3)n2C)cc1 the results were CHRM5 agonist 3.1, CHRM5 antagonist -8.1, CHRM4 PAM 4.2, M4 ag 1.6, CHRM4 antagonist -9.2 and M5 PAM 20.7*.
